The results in this text go back to ChEMBL document CHEMBL1125485, “Inhibitors of blood platelet cAMP phosphodiesterase. 2. Structure-activity relationships associated with 1,3-dihydro-2H-imidazo[4,5-b]quinolin-2-ones substituted with functionalized side chains” (J Med Chem, 1992).

Structures are written as SMILES. pEC50, pIC50: −log10 of the molar value.

The target in one assay is Phosphodiesterase 3 (Homo sapiens, UniProt Q14432+Q13370). Nature of the assay: Inhibition of human platelet PDE by inhibiting cyclic Adenosine monophosphate (cAMP) hydrolysis.
For assay [1], the species on record is Rattus norvegicus. Nature of the assay: Oral efficacy in rats using the ex vivo aggregatory protocol. It counts as functional. The method in brief:
(§1)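 Rats given compound orally, then ADP-induced platelet aggregation measured ex vivo.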

For assay [2], the species on record is Oryctolagus cuniculus. Nature of the assay: Inhibition of platelet aggregation using collagen as activating agent in rabbit platelet rich plasma (PRP). In kind it is functional. The procedure, abridged:
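Rabbit platelet-rich plasma, aggregation triggered by ADP or collagen after 3 min preincubation of PRP with drug. Single or duplicate determinations, reference agent included.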

The test system of assay [3] is Rattus norvegicus. The assay can be described thus: Percent inhibition of oral efficacy in rats using the ex vivo aggregatory protocol at 10 mg/kg. It counts as functional. The method in brief:
as §1

The test system of assay [4] is Canis familiaris. Nature of the assay: Inhibition of coronary artery occlusion (mean area under flow time curve) in anesthetized dog at 0.1 mg/kg. It counts as functional. As to conditions: Canis lupus familiaris. The procedure, abridged:
(§2)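 Modified Folts-type coronary stenosis-occlusion model of large-vessel thrombosis; read-out mean area under flow-time curve (% seconds) compared with vehicle-treated animals, as percent inhibition of thrombus formation. Five animals.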

Assay [5] concerns the target cGMP-dependent 3',5'-cyclic phosphodiesterase (Homo sapiens, UniProt O00408). The assay can be described thus: Inhibition of human platelet PDE by inhibiting cyclic Guanosine monophosphate (cGMP) hydrolysis.
Assay [6] deals with Canis familiaris. The assay can be described thus: Inhibition of coronary artery occlusion (mean area under flow time curve) in anesthetized dog at 0.01 mg/kg. Particulars: Canis lupus familiaris. It counts as functional. The method in brief:
as §2

Assay [7] has as its system Canis familiaris. The assay can be described thus: Inhibition of coronary artery occlusion (mean area under flow time curve) in anesthetized dog at 0.03 mg/kg. In kind it is functional. As to conditions: Canis lupus familiaris. The procedure, abridged: as §2
The test system of assay [8] is Oryctolagus cuniculus. Nature of the assay: Inhibition of thrombus formation (mean thrombus area) in conscious rabbits at 3.0 mg/kg. Particulars: values are per cent of control. It counts as functional. The method in brief:
(§3)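 Conscious rabbit ear biolaser model: ruby laser induces microvascular thrombi. Predose mean thrombus area from 10 vessels, then compound given orally as suspension in H2O/Tween 20 and 10 trials repeated 2 h later in the same rabbit; percent inhibition versus predose. At least three rabbits.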

For assay [9], the system named is Oryctolagus cuniculus. The assay can be described thus: Inhibition of thrombus formation (mean thrombus area) in conscious rabbits at 1.0 mg/kg. It counts as functional. As to conditions: values are per cent of control. The procedure, abridged:
as §3

The test system of assay [10] is Oryctolagus cuniculus. The assay can be described thus: Inhibition of thrombus formation (mean thrombus area) in conscious rabbits at 0.3 mg/kg. In kind it is functional. As to conditions: values are per cent of control. The method in brief:
as §3

A short description of assay [11]: Inhibition of human platelet c-AMP phosphodiesterase hydrolysis of cAMP.
Assay [12] concerns Mustela putorius furo. Nature of the assay: Change in right ventricular contractile force (RCVF) in anesthetized ferrets by intraduodenal dose at 0.3 mg/kg. Particulars: Heart right ventricle, dose 3 mg/kg, in the assay text read “3 mg/kg” for “0.3 mg/kg”. It counts as functional. The procedure, abridged:
(§4)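 Anesthetized ferrets dosed intraduodenally; heart rate, mean arterial blood pressure and right ventricular contractile force monitored as dose-dependent changes, reported as maximum change (%). Averages from at least three separate experiments.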

The subject of assay [13] is Mustela putorius furo. Nature of the assay: Change in heart rate (HR)in anesthetized ferrets by intraduodenal dose at 10 mg/kg.
The test system of assay [14] is Mustela putorius furo. Nature of the assay: Change in heart rate (HR)in anesthetized ferrets by intraduodenal dose at 0.3 mg/kg. In kind it is functional. Particulars: dose 3 mg/kg, in the assay text read “3 mg/kg” for “0.3 mg/kg”. The procedure, abridged:
as §4

The test system of assay [15] is Mustela putorius furo. Nature of the assay: Change in mean arterial blood pressure (MABP) in anesthetized ferrets by intraduodenal dose at 0.3 mg/kg. In kind it is functional, Artery. As to conditions: dose 3 mg/kg, in the assay text read “3 mg/kg” for “0.3 mg/kg”. The method in brief: as §4
In assay [16] the test system is Mustela putorius furo. The assay can be described thus: Change in mean arterial blood pressure (MABP) in anesthetized ferrets by intraduodenal dose at 3 mg/kg. It counts as functional, Artery. As to conditions: dose 10 mg/kg, in the assay text read “10 mg/kg” for “3 mg/kg”. The procedure, abridged:
as §4

Assay [17] deals with Mustela putorius furo. Nature of the assay: Change in right ventricular contractile force (RCVF) in anesthetized ferrets by intraduodenal dose at 10 mg/kg. As to conditions: Heart right ventricle.
The subject of assay [18] is Canis familiaris. The assay can be described thus: Inhibition of coronary artery occlusion (mean area under flow time curve) in anesthetized dog at 0.3 mg/kg. In kind it is functional. Particulars: Canis lupus familiaris. The method in brief: as §2

cGMP-dependent 3',5'-cyclic phosphodiesterase, sequence (O00408 whole entry): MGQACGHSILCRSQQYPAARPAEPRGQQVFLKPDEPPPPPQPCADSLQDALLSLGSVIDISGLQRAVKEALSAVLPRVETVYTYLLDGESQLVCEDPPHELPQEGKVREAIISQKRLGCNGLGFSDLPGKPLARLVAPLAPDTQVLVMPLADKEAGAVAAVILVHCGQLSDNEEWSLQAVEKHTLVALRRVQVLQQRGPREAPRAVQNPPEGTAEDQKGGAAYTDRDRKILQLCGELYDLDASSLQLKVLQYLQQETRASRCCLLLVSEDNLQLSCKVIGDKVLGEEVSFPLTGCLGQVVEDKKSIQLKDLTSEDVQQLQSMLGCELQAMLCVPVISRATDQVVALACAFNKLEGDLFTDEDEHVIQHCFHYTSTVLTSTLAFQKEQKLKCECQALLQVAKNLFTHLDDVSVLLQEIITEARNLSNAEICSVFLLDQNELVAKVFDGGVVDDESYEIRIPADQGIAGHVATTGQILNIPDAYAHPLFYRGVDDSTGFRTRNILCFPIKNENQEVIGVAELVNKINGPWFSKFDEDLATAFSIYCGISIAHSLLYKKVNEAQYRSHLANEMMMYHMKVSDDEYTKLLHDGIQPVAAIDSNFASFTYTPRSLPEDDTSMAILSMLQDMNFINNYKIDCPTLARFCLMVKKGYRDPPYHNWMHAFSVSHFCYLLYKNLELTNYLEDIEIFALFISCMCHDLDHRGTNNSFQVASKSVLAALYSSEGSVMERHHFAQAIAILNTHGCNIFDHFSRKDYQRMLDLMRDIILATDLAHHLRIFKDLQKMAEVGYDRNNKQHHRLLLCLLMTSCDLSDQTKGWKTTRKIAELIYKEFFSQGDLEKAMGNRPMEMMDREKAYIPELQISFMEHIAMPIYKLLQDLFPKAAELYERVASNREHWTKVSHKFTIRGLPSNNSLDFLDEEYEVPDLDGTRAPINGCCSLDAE

As usually defined, the IC50 is the midpoint of a concentration-inhibition curve. Low values mean greater potency in that assay, high ones weaker potency in that assay. Usually ED50 stands for the dose at which the effect has come halfway, by size or by number of responders. The low end stands for an effect at a small dose, the high end for a need for a large dose. As a reminder, the pEC50 is the negative decadic logarithm of the EC50, by convention in mol/L. As to `O=C(CCCOc1ccc2[nH]c3nc(O)nc-3cc2c1)NC1CCCCCC1`, at Phosphodiesterase 3, the IC50 is 10 nM. Also, the ED50 in the assay listed under Rattus norvegicus [1] came to 5.4 mg/kg. In the assay filed under Oryctolagus cuniculus [2], this compound had a pEC50 of 8.10.

Usually inhibition in vivo stands for the drop in the measured response relative to a control, in per cent. On Phosphodiesterase 3, `CN(C(=O)CCCOc1ccc2nc3c(cc2c1)nc(O)n3C)C1CCCCC1` gave an IC50 of 100 nM. Moreover, the inhibition in vivo at 10 mg/kg in the assay on Rattus norvegicus [3] was found to be 68%. Further, the 50% effective dose (ED50) in the assay filed under Rattus norvegicus [1] was under 10 mg/kg. In addition, the pEC50 in the assay listed under Oryctolagus cuniculus [2] is 6.89.

The compound `CC(C)OC(=O)CCCOc1ccc2[nH]c3nc(O)nc-3cc2c1` had an IC50 against Phosphodiesterase 3 of 300 nM. The inhibition in vivo at 10 mg/kg with Rattus norvegicus [3] was 24%. Further, the ED50 in the assay filed under Rattus norvegicus [1] was over 10 mg/kg. This compound gave a negative logarithm of the EC50 (pEC50) in the assay filed under Oryctolagus cuniculus [2] of 7.68.

As usually defined, the pIC50 is the negative decadic logarithm of the IC50, by convention in mol/L. A low value points to a large IC50. Take `COC(=O)CCCOc1ccc2nc3[nH]c(=O)[nH]c3cc2c1`: the inhibition in vivo at 0.1 mg/kg in the assay with Canis familiaris [4] amounted to 120%. Further, in assay [5], the pIC50 was under 4.00. Moreover, the inhibition in vivo at 0.01 mg/kg in the assay with Canis familiaris [6] turned out to be 78%. The IC50 at Phosphodiesterase 3 was 400 nM. For the same compound, in the assay on Canis familiaris [7], the inhibition in vivo at 0.03 mg/kg worked out at 109%. Further, the response, % of control at 3 mg/kg in the assay on Oryctolagus cuniculus [8] was 78%. Further, the response, % of control at 1 mg/kg with Oryctolagus cuniculus [9] is 74%. Further, the pEC50 in the assay listed under Oryctolagus cuniculus [2] was 7.70. The response, % of control at 0.3 mg/kg in the assay with Oryctolagus cuniculus [10] was found to be 145%.

In assay [11], `COC(=O)/C=C/C=C/c1ccc2[nH]c3nc(O)nc-3cc2c1` had a pIC50 of 7.05. Also, in the assay filed under Rattus norvegicus [1], the ED50 is 10 mg/kg. This compound also had a pEC50 in the assay filed under Oryctolagus cuniculus [2] of 6.17.

`CCOC(=O)/C=C/c1ccc2[nH]c3nc(O)nc-3cc2c1` gave a pIC50 in assay [11] of 6.00. The pEC50 in the assay listed under Oryctolagus cuniculus [2] was 6.55.

`CNC(=O)CCCOc1ccc2[nH]c3nc(O)nc-3cc2c1` had an IC50 at Phosphodiesterase 3 of 7 nM. Further, in the assay on Rattus norvegicus [3], the inhibition in vivo at 10 mg/kg came to 57%. Moreover, the median effective dose (ED50) in the assay filed under Rattus norvegicus [1] was under 10 mg/kg. In the assay listed under Oryctolagus cuniculus [2], this compound showed a pEC50 of 6.08.

Compound `CCOC(=O)C1CCN(C(=O)CCCOc2ccc3[nH]c4nc(O)nc-4cc3c2)CC1` gave a pIC50 in [5] of 4.00. The compound also returned a concentration for half-maximal inhibition (IC50) at Phosphodiesterase 3 of 5 nM. The compound further returned an ED50 in the assay listed under Rattus norvegicus [1] of 9.6 mg/kg. This compound gave a negative logarithm of the EC50 (pEC50) in the assay listed under Oryctolagus cuniculus [2] of 7.05.

In turn, `CN(C(=O)CCCOc1ccc2nc3nc(O)n(C)c3cc2c1)C1CCCCCC1` gave a pIC50 in assay [5] of 5.15. The IC50 on Phosphodiesterase 3 worked out at 100 nM. The 50% effect level in the assay listed under Rattus norvegicus [1] (ED50) was put at a dose of 10 mg/kg. The negative logarithm of the EC50 (pEC50) in the assay filed under Oryctolagus cuniculus [2] is 8.00.

In turn, `O=C(CCCOc1ccc2nc3[nH]c(=O)[nH]c3cc2c1)NC1CCCCC1` showed a negative logarithm of the IC50 (pIC50) in assay [5] of under 4.00. In addition, the inhibition in vivo at 10 mg/kg in the assay with Rattus norvegicus [3] was found to be 31%. In the assay listed under Oryctolagus cuniculus [2], this compound gave a pEC50 of 8.15.

The compound `CN(C(=O)CCCCOc1ccc2nc3nc(O)n(C)c3cc2c1)C1CCCCCC1` had a negative logarithm of the IC50 (pIC50) in assay [5] of 5.00. Also, the 50% inhibitory concentration (IC50) against Phosphodiesterase 3 was determined as 600 nM. The inhibition in vivo at 10 mg/kg in the assay with Rattus norvegicus [3] amounted to 43%. The compound further showed an ED50 in the assay filed under Rattus norvegicus [1] of over 10 mg/kg.

Compound `OCCOc1ccc2[nH]c3nc(O)nc-3cc2c1` showed a pIC50 in assay [5] of under 4.00. At Phosphodiesterase 3, this compound had a half-maximal inhibitory concentration (IC50) of 20 nM. Also, the ED50 in the assay listed under Rattus norvegicus [1] was under 10 mg/kg. The compound also had a negative-log EC50 (pEC50) in the assay listed under Oryctolagus cuniculus [2] of 8.40.

In [5], `O=c1[nH]c2cc3cc(OCCCCS(=O)(=O)c4ccccc4)ccc3nc2[nH]1` gave a pIC50 of under 4.00. This compound also had an IC50 on Phosphodiesterase 3 of 1 nM. Further, in the assay with Canis familiaris [7], the inhibition in vivo at 0.03 mg/kg stood at 115%. The RVCF worked out at 16% with Mustela putorius furo [12] and 39% in the assay with Mustela putorius furo [17]. The HR is listed as 31% in the assay with Mustela putorius furo [13] and 13% in the assay with Mustela putorius furo [14]. This compound had a response, % of control at 3 mg/kg in the assay on Oryctolagus cuniculus [8] of 62%. Besides, the response, % of control at 1 mg/kg in the assay on Oryctolagus cuniculus [9] was found to be 74%. For the same compound, the results for the MABP in the assay with Mustela putorius furo [15] and in the assay with Mustela putorius furo [16] were -9% and -11%, respectively. In the assay with Oryctolagus cuniculus [10], this compound came in with a response, % of control at 0.3 mg/kg of 137%.

Compound `CN(C(=O)CCCOc1ccc2nc3[nH]c(=O)[nH]c3cc2c1)C1CCCCC1` had a pIC50 in assay [5] of 5.22. On Phosphodiesterase 3, this compound returned a concentration for half-maximal inhibition (IC50) of 2 nM. In addition, in the assay on Canis familiaris [7], the inhibition in vivo at 0.03 mg/kg is 115%. For the same compound, in the assay with Canis familiaris [18], the inhibition in vivo at 0.3 mg/kg was over 120%. For the same compound, the response, % of control at 1 mg/kg in the assay with Oryctolagus cuniculus [9] was determined as 65%. Further, it took a dose of 2.9 mg/kg to reach the 50% effect level in the assay filed under Rattus norvegicus [1] (ED50). The compound also had a pEC50 in the assay listed under Oryctolagus cuniculus [2] of 8.70. Also, the response, % of control at 0.3 mg/kg with Oryctolagus cuniculus [10] was found to be 97%.

Compound `OCCCCCc1ccc2[nH]c3nc(O)nc-3cc2c1` registered an IC50 on Phosphodiesterase 3 of 100 nM. The inhibition in vivo at 10 mg/kg with Rattus norvegicus [3] was determined as 26%. In addition, the median effective dose (ED50) in the assay filed under Rattus norvegicus [1] is over 10 mg/kg. Moreover, in the assay listed under Oryctolagus cuniculus [2], the pEC50 was 6.66.
